NALP3 yeast inh = blocks the NALP3 inflammasome reconstituted in yeast; Yeast reconstituted NLRP3/ASC/caspase-1, beta-gal luminescence, 24 h; inhibition, % at 10 µM; 330,000 compounds, 0.39% hits;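 active = inhibition of 50% or more; inactive = inhibition below 50%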;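 also: plate controls were induced DMSO wells for no effect and uninduced yeast grown without galactose for full effect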
Arr AP2 block = human beta-arrestin and AP2 interaction inhibition; FITC-arrestin peptide / GST-AP2 beads, flow cytometry; AP2 beta2 appendage carries R879A mutation; 340,000 compounds, 0.31% hits; inhibition, % at 10 µM;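 active = inhibition above a set limit, near 3 SD of compounds lacking own fluorescence, cut at about 54% in these data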;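 also: plate controls were DMSO wells for no effect and 5 µM unlabelled arrestin peptide for full effect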
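Material – GST-tagged AP2 beta2-adaptin appendage (R879A) on 4 µm glutathione beads · Probe or stimulus – fluorescein-tagged arrestin peptide at 50 nM final · Timing – 12 min plus 1 h, RT · Detection – bead flow cytometry, FITC channel · Read-out basis – inhibition as reduced fluorescein signal on beads, percent · Medium – PBS plus Tween 20 (0.05%) and BSA (0.1%)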
ALR H2O2 inh = human ALR oxidase inhibition via reduced H2O2. purified ALR, DTT oxidation, H2O2 HRP-luminol luminescence. inhibition, % (test concentration not listed). 290,000 compounds, 3.8% hits;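 active = mean replicate inhibition above about 79%, with every replicate also reaching it, limit read from the data; inconclusive = only one of the two criteria met; inactive = mean below limit and not every replicate reaching it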
Pemphigus Ab inh = human desmoglein-3 autoantibody binding inhibition; AID 588358; binding (percent of control), % at 10 µM; 310,000 compounds, 0.48% hits; DSG3-coupled beads, scFv-anti-DSG3-GFP binding, flow cytometry; hits give low values; P32926;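 active = binding more than 3 SD below its plate's average and above zero; inconclusive = below that plate limit but binding exactly zero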;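 also: hits lower antibody fragment binding to DSG3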
Target sequence (P32926 whole entry, looked up, the tested form may be a part): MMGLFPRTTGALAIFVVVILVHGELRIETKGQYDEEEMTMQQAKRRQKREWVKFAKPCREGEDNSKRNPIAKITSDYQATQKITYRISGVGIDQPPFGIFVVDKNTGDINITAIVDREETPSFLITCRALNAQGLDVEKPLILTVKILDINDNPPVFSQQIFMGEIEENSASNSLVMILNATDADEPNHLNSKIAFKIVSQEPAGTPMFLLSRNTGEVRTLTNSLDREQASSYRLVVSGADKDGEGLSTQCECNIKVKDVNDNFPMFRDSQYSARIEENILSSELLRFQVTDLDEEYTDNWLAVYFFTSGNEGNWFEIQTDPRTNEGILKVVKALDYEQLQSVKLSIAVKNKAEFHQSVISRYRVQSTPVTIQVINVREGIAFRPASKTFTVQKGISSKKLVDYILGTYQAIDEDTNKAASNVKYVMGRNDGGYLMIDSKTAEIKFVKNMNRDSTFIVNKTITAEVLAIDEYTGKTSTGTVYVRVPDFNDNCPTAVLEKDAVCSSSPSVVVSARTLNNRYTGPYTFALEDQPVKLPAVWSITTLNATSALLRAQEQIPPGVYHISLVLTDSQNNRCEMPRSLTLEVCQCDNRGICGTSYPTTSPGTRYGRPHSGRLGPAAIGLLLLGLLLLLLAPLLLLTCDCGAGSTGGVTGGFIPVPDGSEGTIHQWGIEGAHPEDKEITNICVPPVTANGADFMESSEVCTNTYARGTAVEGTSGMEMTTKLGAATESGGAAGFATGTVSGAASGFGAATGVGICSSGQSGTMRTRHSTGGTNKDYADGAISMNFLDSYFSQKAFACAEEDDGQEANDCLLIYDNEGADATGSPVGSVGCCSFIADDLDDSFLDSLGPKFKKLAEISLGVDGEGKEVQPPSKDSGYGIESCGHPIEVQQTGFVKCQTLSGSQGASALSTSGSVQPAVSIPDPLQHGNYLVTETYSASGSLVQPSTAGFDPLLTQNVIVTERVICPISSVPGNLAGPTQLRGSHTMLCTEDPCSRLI
PolyA inh = inhibitors of polyadenylation in S. cerevisiae. S. cerevisiae SKY197-pL101 polyadenylation reporter, beta-gal luminescence; efflux-impaired pdr1/pdr3 knockout yeast; score 100 = 6 SD above DMSO. activity score, % at 12 µM. AID 1875. 300,000 compounds, 0.02% hits;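 active = lowest replicate activity score at least 50, where 100 means six control SD above control mean; inconclusive = lowest score under 50 but half or more replicates reach 50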;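 also: yeast exposed to compound for 9 h at 30 °C; higher score means more reporter readthrough which indicates perturbed polyadenylation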
NALP1 inh = inhibitors of NALP1 inflammasome in yeast. S. cerevisiae NALP1/ASC/caspase-1 growth, X-gal OD620, 72 h. 280,000 compounds, 0.61% hits. inhibition, % at 10 µM. AID 2071; in the data active = inhibition mostly above about 24%, no sharp cut-off; inactive = mostly below about 32%
The depositor's hits bear a star; ? = inconclusive; nt = no result given. Shown are actives, neighbours in structure and some others; about 4.6% of the full set was active somewhere.

SMILES	NALP3 yeast inh	Arr AP2 block	ALR H2O2 inh	Pemphigus Ab inh	PolyA inh	NALP1 inh
N#CC(CC(=O)OCc1ccccc1)NC(=O)OCc1ccccc1 (stereo not given)	nt	nt	nt	104	nt	nt
S=c1[nH]cc(-c2ccccc2)[nH]1	14	-5	99*	93	-1	nt
O=C(COC(=O)/C=C/c1ccc(Br)o1)Nc1ccc2[nH]c(=O)[nH]c2c1	-7	1	-8	57*	-1	nt
N#Cc1c2n(c3c(=S)nc[nH]c13)CCCCC2	13	-5	93*	96	1	15
CC(NS(C)(=O)=O)C(c1cccs1)N1CCN(c2ccccc2F)CC1 (stereo not given)	25	1	nt	99	7	nt
COC(=O)c1ccc(N2C(=O)CC(N(C)CCc3ccc(OC)c(OC)c3)C2=O)cc1 (stereo not given)	28	21	0	109	17	3
O=C(CSc1nc2ccccc2o1)Nc1nc(-c2ccccc2)cs1	-13	10	99*	108	17	22
Cc1ccc(S(=O)(=O)NCC(=O)NCC(=O)NCCc2ccc(Cl)cc2)cc1C	nt	nt	nt	102	nt	nt
O=C(COC(=O)c1ccc(F)cc1Cl)NC1CC1	nt	nt	nt	92	nt	nt
CCN1/C(=C/C=C/C=C/c2sc3ccccc3[n+]2CC)Sc2ccccc21	19	nt	nt	nt	-8	133*
Cc1ccc(C(=O)N2CCN(c3ccccn3)CC2)cc1[N+](=O)[O-]	5	-8	9	nt	5	1
Cc1cccc(C(C)C)c1NC(=O)COC(=O)CCN1C(=O)C2CC=CCC2C1=O (stereo not given)	22	3	-3	105	6	-1
Nc1ccc2cc3[nH]c4cc(N)ccc4c3nc2c1	nt	6	nt	47	nt	nt
Cc1ccc(C(=O)N2CCCC(Nc3ccc(F)cc3)C2)cc1C (stereo not given)	1	29	99*	106	0	12
Cc1cc(C)c(NC(=O)CNC(=O)c2ccccc2OCc2c(C)noc2C)c(C)c1	-7	-10	nt	105	-19	nt
CCC(=NCc1ccco1)c1c(C(F)(F)F)[nH]n(-c2nc3ccccc3s2)c1=O	19	-2	86*	102	15	42
O=C(N1CCCCC1)N1CCN(C(c2ccccc2)c2ccccc2)CC1	20	27	-7	94	-5	3
CCCc1cc(=O)[nH]c(SCc2ccccc2Cl)n1	22	6	99*	102	-10	8
Cc1cccnc1NC(=O)CSc1ccc2c(c1)OCCO2	13	27	nt	97	nt	nt
OCCCNC(=S)Nc1ccc(Nc2ccccc2)cc1	9	8	99*	100	-3	-6
COc1ccc(S(=O)(=O)Nc2c(C)cccc2C)cc1-n1cnnn1	1	2	1	nt	23	6
Cc1ccc(-c2nc(CS(=O)CC(=O)NCc3ccccc3)c(C)o2)cc1 (stereo not given)	-9	4	98*	98	-6	-41
O=C(c1ccc(Br)o1)N1CCN=C1SCc1cccc(F)c1	17	2	58	106	0	8
COc1ccccc1NC(=O)c1ccc2[nH]c(C)c(C)c2c1	37	-1	87*	106	-35	24
COc1ccc(CCNC(=O)CSc2nn3c(=O)c(C)nnc3s2)cc1OC	14	1	14	109	7	3
SMILES	NALP3 yeast inh	Arr AP2 block	ALR H2O2 inh	Pemphigus Ab inh	PolyA inh	NALP1 inh
O=C(O)c1ccc(/C=C2\SC(=S)N(NC(=O)c3ccccc3)C2=O)cc1	0	-4	19	91	-18	-2
CN(Cc1ccccc1)S(=O)(=O)c1ccc(C(=O)Nc2nnc(C3CC3)o2)cc1	-2	5	-3	58*	2	11
Cc1ccc([C@H]2N[C@]3(CCCN(Cc4ccc(Br)cc4)C3=O)[C@H]3C(=O)N(Cc4ccccc4)C(=O)[C@@H]23)cc1	nt	nt	nt	105	nt	nt
COCc1ccc(C(=O)NC2CCCc3c2cnn3-c2ccc(C)c(C)c2)o1 (stereo not given)	6	-8	10	118	-8	22
O=C(N[C@@H](Cc1ccccc1)c1nc2ccccc2[nH]1)c1cc([N+](=O)[O-])ccc1Cl	4	28	-11	85	18	25
Cc1ccccc1C(=O)N1CC(=O)Nc2ccc(F)cc2C1c1ccccc1 (stereo not given)	0	-1	0	97	19	14
CC1(C)CC(=O)C(Sc2nnc(-c3ccc(NS(C)(=O)=O)cc3)n2Cc2ccco2)C(=O)C1	20	-2	92*	102	nt	-5
O=C(NCc1ccc(Cl)cc1)c1ccc(OCC2CCCO2)cc1 (stereo not given)	25	2	6	91	-7	28
CCCCNC(=O)COC(=O)c1ccc(Cl)c(S(N)(=O)=O)c1	14	-53	-1	104	nt	48
CC1(C)CC2(CCCN3C(=O)CSC32)CCS1 (stereo not given)	10	2	-5	98	21	38*
Cc1ccc([C@H]2C(C(=O)O)=CC[C@@H](c3ccc(C(C)C)cc3)N2S(=O)(=O)c2ccc(C)cc2)cc1	7	0	13	105	nt	nt
CC(NC(=O)C(=O)N1CCCCC1)C(c1cccs1)N1CCN(c2ccccc2)CC1 (stereo not given)	3	14	99*	109	2	14
C(=C\c1ccco1)/C=N/n1cnnc1	-3	11	-6	99	-20	22*
O=[N+]([O-])c1ccc(-c2nc3ccc([N+](=O)[O-])cc3[nH]2)cc1	21	6	2	100	-10	3
Nc1nc(N)c2cc(S(=O)(=O)c3ccc4ccccc4c3)ccc2n1	nt	nt	nt	102	nt	nt
Cc1ccc(/C=N/NC(=O)c2csc(C)c2)o1	-10	8	1	118	19	-6
O=C(NC1CCN(Cc2ccccc2)CC1)c1cccc(S(=O)(=O)Nc2ccc(SC(F)F)cc2)c1	19	-4	99*	114	nt	nt
CN(Cc1ccccc1)C(=O)c1ccc([N+](=O)[O-])o1	-1	nt	-24	104	-17	48*
CCN(Cc1nc2ccccc2c(=O)[nH]1)C(=O)COc1ccccc1-c1ccccc1	16	-11	-4	100	nt	nt
COc1cc(/C=c2\sc3n(c2=O)CCCN=3)ccc1O	30	20	99*	102	6	4
C=CCn1c(=O)c2ccccc2n2c(SCc3csc(-c4ccccc4)n3)nnc12	12	17	99*	104	11	22
CCOc1cc(/C=N/NC(=O)c2cccnc2)ccc1OCc1ccc(C(=O)OC)o1	-6	-1	-4	109	-8	4
O=C(NCN1CCN(c2ccccc2)CC1)c1cnccn1	18	-8	98*	99	0	12

Source: PubChem
